In brackets after ≈: the same amount, converted by molar mass. Values belong to the compound of their own block, whether it stands above or below them.
Assays:
[1] = molecular target: Fatty acid synthase (Homo sapiens, UniProt P49327); assay: Inhibition of human FAS assessed as synthesis of long chain fatty acids from malonyl CoA after 60 mins by fluorescence assay
Procedure, shortened: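 FAS enzyme prepared from HeLa cells, in enzyme buffer (20 mM K phosphate, 1 mM EDTA, 1 mM DTT, 5% glycerol, pH 7.4). It was preincubated 60 min at 37 °C with compound (0.1% DMSO), 326 µM NADPH and 60 µM acetyl CoA in 100 mM K phosphate, 1 mM EDTA, 1 mM DTT, pH 7.0. The reaction was started with 200 µM malonyl CoA. NADPH consumption was read at 340 nm over 10 min, and the slope (Vmax) was taken.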

[2] = molecular target: Beta-1 adrenergic receptor (Homo sapiens) (UniProt P08588); assay: Binding affinity to human beta1 adrenergic receptor at 10 uM by radioligand binding assay
[3] = system: Liver microsomes; assay: Metabolic stability in rat liver microsomes; assay type: ADME, Microsome
[4] = organism: Homo sapiens; assay: Liver blood flow human; assay type: ADME, organism-based
[5] = molecular target: Alpha-1A adrenergic receptor (Rattus norvegicus) (UniProt P43140); assay: Binding affinity to rat adrenergic alpha1A receptor at 10 uM by radioligand binding assay
[6] = molecular target: Prostaglandin E2 receptor EP4 subtype (Homo sapiens) (UniProt P35408); assay: Binding affinity to human EP4 receptor at 10 uM by radioligand binding assay
[7] = organism: Mus musculus; assay: Binding affinity to mouse phorbol ester receptor at 10 uM by radioligand binding assay
[8] = molecular target: Fatty acid synthase (Mus musculus, UniProt P19096); assay: Inhibition of FAS in mouse N42 cells assessed as [14C]-acetate incorporation after 4 hrs by scintillation counting; assay type: cell-based
Procedure, shortened: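 Immortalized clonal neuronal mouse hypothalamic N-42 cells were exposed to compound for 60 min at 37 °C, then to 14C-acetate (10^6 dpm) for 4 h at 37 °C. Lipids were extracted with chloroform/methanol and the lower phase was evaporated. Incorporated radioactivity was measured by scintillation counting.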

[9] = organism: Rattus norvegicus; assay: Binding affinity to rat agonist site of GABA-A receptor at 10 uM by radioligand binding assay
[10] = molecular target: Cytochrome P450 2C9 (Homo sapiens, UniProt P11712); assay: Inhibition of human CYP2C9; assay type: ADME
[11] = AUC (0 to infinity) in Han/Wistar rat at 4 mg/kg, po; assay type: ADME, organism-based; design: time infinity, dose 4 mg/kg, route oral; settings: plasma
Procedure, shortened: (§1)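 Male Han/Wistar rats were dosed orally. Compound levels were measured in plasma, and in brain and CSF at 2 h.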

[12] = molecular target: Sigma non-opioid intracellular receptor 1 (Homo sapiens) (UniProt Q99720); assay: Binding affinity to human sigma 1 receptor at 10 uM by radioligand binding assay
[13] = organism: Rattus norvegicus; assay: Binding affinity to rat sodium channel site 2 at 10 uM by radioligand binding assay
[14] = molecular target: Cytochrome P450 3A4 (Homo sapiens, UniProt P08684); assay: Inhibition of human CYP3A4; assay type: ADME
[15] = system: Liver microsomes; assay: Metabolic stability in human liver microsomes; assay type: ADME, Microsome
[16] = Tmax in Han/Wistar rat at 4 mg/kg, po; assay type: ADME, organism-based; design: dose 4 mg/kg, route oral; settings: in vivo; procedure, shortened: as §1
[17] = organism: Rattus norvegicus; assay: Liver blood flow rat; assay type: ADME, organism-based
[18] = molecular target: Sodium-dependent noradrenaline transporter (Homo sapiens) (UniProt P23975); assay: Binding affinity to human NET at 10 uM by radioligand binding assay
[19] = molecular target: D(2) dopamine receptor (Homo sapiens) (UniProt P14416); assay: Binding affinity to human dopamine D2short receptor at 10 uM by radioligand binding assay
[20] = Half life in Han/Wistar rat at 4 mg/kg, po; assay type: ADME, organism-based; design: dose 4 mg/kg, route oral; settings: in vivo; procedure, shortened: as §1
[21] = molecular target: hERG (KCNH2) (Homo sapiens, UniProt Q12809); assay: Binding affinity to human ERG at 10 uM by radioligand binding assay
[22] = molecular target: Adenosine receptor A1 (Homo sapiens) (UniProt P30542); assay: Binding affinity to human adenosine A1 receptor at 10 uM by radioligand binding assay
[23] = Oral bioavailability in Han/Wistar rat at 4 mg/kg; assay type: ADME, organism-based; settings: in vivo; procedure, shortened: as §1
[24] = molecular target: Beta-2 adrenergic receptor (Homo sapiens) (UniProt P07550); assay: Binding affinity to human adrenergic beta2 receptor at 10 uM by radioligand binding assay
[25] = organism: Rattus norvegicus; assay: Binding affinity to rat sigma 2 receptor at 10 uM by radioligand binding assay
[26] = molecular target: Acetylcholine receptor subunit alpha (Homo sapiens) (UniProt P02708); assay: Binding affinity to human bungrotoxin binding site of nicotinic acetylcholine receptor alpha1 at 10 uM by radioligand binding assay
[27] = Aqueous solubility of compound at pH 7.4; assay type: physicochemical; settings: buffer
[28] = Drug level in Han/Wistar rat brain at 4 mg/kg, po after 2 hrs; assay type: ADME, organism-based; design: dose 4 mg/kg, route oral; settings: read-out: Drug uptake; procedure, shortened: as §1
[29] = molecular target: Mu-type opioid receptor (Homo sapiens) (UniProt P35372); assay: Binding affinity to human MOP receptor at 10 uM by radioligand binding assay
[30] = molecular target: Cytochrome P450 2D6 (Homo sapiens, UniProt P10635); assay: Inhibition of human CYP2D6; assay type: ADME
[31] = system: U937 (Homo sapiens); assay: Cytotoxicity against human U937 cells up to 30 uM by LDH release assay
[32] = molecular target: Adenosine receptor A2a (Homo sapiens) (UniProt P29274); assay: Binding affinity to human adenosine A2A receptor at 10 uM by radioligand binding assay
[33] = molecular target: Muscarinic acetylcholine receptor M2 (Homo sapiens) (UniProt P08172); assay: Binding affinity to human muscarinic M2 receptor at 10 uM by radioligand binding assay
[34] = molecular target: Alpha-2A adrenergic receptor (Homo sapiens) (UniProt P08913); assay: Binding affinity to human adrenergic alpha2A receptor at 10 uM by radioligand binding assay
[35] = organism: Rattus norvegicus; assay: Binding affinity to rat GABA-A receptor at 10 uM by radioligand binding assay
[36] = Clearance in iv dosed Han/Wistar rat; assay type: ADME, organism-based; settings: in vivo
Procedure, shortened: (§2)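 Male Han/Wistar rats were dosed intravenously.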

[37] = organism: Rattus norvegicus; assay: Binding affinity to rat central imidazoline I2 receptor at 10 uM by radioligand binding assay
[38] = molecular target: Muscarinic acetylcholine receptor M3 (Homo sapiens) (UniProt P20309); assay: Binding affinity to human muscarinic M3 receptor at 10 uM by radioligand binding assay
[39] = Drug level in Han/Wistar rat cerebrospinal fluid at 4 mg/kg, po after 2 hrs; assay type: ADME, organism-based; design: dose 4 mg/kg, route oral; settings: read-out: Drug uptake; procedure, shortened: as §1
[40] = molecular target: Glutamate NMDA receptor (Rattus norvegicus) (UniProt P35439+Q00959+Q00960+Q00961+Q62645+Q8VHN2+Q9R1M7); assay: Binding affinity to rat NMDA receptor at 10 uM by radioligand binding assay; assay type: protein-complex assay
[41] = Permeability across human Caco2 cells; assay type: ADME, cell-based; settings: Caco-2, read-out: permeability
[42] = molecular target: Histamine H1 receptor (Homo sapiens) (UniProt P35367); assay: Binding affinity to human histamine H1 receptor at 10 uM by radioligand binding assay
[43] = organism: Rattus norvegicus; assay: Binding affinity to rat dihydropyridine binding site of calcium channel L-type at 10 uM by radioligand binding assay
[44] = molecular target: Alpha-1B adrenergic receptor (Rattus norvegicus) (UniProt P15823); assay: Binding affinity to rat adrenergic Alpha-1B receptor at 10 uM by radioligand binding assay
[45] = molecular target: D(1A) dopamine receptor (Homo sapiens) (UniProt P21728); assay: Binding affinity to human dopamine D1 receptor at 10 uM by radioligand binding assay
[46] = molecular target: Cytochrome P450 2C19 (Homo sapiens, UniProt P33261); assay: Inhibition of human CYP2C19; assay type: ADME
[47] = organism: Rattus norvegicus; assay: Binding affinity to rat rolipram binding site at 10 uM by radioligand binding assay
[48] = Plasma protein binding in rat; assay type: ADME, cell-free; settings: read-out: PPB (converted)
[49] = Cmax in Han/Wistar rat at 4 mg/kg, po; assay type: ADME, organism-based; design: dose 4 mg/kg, route oral; settings: in vivo; procedure, shortened: as §1
[50] = molecular target: Cytochrome P450 1A2 (Homo sapiens, UniProt P05177); assay: Inhibition of human CYP1A2; assay type: ADME
[51] = molecular target: Pyroglutamylated RF-amide peptide receptor (Homo sapiens) (UniProt Q96P65); assay: Binding affinity to human GPR103 receptor at 10 uM by radioligand binding assay
[52] = organism: Rattus norvegicus; assay: Binding affinity to rat ATP-sensitive potassium channel at 10 uM by radioligand binding assay
[53] = Volume of distribution at steady state in iv dosed Han/Wistar rat; assay type: ADME, organism-based; settings: in vivo, read-out: Vdss; procedure, shortened: as §2

Chain of Fatty acid synthase (Homo sapiens, UniProt P49327) (P49327 whole entry): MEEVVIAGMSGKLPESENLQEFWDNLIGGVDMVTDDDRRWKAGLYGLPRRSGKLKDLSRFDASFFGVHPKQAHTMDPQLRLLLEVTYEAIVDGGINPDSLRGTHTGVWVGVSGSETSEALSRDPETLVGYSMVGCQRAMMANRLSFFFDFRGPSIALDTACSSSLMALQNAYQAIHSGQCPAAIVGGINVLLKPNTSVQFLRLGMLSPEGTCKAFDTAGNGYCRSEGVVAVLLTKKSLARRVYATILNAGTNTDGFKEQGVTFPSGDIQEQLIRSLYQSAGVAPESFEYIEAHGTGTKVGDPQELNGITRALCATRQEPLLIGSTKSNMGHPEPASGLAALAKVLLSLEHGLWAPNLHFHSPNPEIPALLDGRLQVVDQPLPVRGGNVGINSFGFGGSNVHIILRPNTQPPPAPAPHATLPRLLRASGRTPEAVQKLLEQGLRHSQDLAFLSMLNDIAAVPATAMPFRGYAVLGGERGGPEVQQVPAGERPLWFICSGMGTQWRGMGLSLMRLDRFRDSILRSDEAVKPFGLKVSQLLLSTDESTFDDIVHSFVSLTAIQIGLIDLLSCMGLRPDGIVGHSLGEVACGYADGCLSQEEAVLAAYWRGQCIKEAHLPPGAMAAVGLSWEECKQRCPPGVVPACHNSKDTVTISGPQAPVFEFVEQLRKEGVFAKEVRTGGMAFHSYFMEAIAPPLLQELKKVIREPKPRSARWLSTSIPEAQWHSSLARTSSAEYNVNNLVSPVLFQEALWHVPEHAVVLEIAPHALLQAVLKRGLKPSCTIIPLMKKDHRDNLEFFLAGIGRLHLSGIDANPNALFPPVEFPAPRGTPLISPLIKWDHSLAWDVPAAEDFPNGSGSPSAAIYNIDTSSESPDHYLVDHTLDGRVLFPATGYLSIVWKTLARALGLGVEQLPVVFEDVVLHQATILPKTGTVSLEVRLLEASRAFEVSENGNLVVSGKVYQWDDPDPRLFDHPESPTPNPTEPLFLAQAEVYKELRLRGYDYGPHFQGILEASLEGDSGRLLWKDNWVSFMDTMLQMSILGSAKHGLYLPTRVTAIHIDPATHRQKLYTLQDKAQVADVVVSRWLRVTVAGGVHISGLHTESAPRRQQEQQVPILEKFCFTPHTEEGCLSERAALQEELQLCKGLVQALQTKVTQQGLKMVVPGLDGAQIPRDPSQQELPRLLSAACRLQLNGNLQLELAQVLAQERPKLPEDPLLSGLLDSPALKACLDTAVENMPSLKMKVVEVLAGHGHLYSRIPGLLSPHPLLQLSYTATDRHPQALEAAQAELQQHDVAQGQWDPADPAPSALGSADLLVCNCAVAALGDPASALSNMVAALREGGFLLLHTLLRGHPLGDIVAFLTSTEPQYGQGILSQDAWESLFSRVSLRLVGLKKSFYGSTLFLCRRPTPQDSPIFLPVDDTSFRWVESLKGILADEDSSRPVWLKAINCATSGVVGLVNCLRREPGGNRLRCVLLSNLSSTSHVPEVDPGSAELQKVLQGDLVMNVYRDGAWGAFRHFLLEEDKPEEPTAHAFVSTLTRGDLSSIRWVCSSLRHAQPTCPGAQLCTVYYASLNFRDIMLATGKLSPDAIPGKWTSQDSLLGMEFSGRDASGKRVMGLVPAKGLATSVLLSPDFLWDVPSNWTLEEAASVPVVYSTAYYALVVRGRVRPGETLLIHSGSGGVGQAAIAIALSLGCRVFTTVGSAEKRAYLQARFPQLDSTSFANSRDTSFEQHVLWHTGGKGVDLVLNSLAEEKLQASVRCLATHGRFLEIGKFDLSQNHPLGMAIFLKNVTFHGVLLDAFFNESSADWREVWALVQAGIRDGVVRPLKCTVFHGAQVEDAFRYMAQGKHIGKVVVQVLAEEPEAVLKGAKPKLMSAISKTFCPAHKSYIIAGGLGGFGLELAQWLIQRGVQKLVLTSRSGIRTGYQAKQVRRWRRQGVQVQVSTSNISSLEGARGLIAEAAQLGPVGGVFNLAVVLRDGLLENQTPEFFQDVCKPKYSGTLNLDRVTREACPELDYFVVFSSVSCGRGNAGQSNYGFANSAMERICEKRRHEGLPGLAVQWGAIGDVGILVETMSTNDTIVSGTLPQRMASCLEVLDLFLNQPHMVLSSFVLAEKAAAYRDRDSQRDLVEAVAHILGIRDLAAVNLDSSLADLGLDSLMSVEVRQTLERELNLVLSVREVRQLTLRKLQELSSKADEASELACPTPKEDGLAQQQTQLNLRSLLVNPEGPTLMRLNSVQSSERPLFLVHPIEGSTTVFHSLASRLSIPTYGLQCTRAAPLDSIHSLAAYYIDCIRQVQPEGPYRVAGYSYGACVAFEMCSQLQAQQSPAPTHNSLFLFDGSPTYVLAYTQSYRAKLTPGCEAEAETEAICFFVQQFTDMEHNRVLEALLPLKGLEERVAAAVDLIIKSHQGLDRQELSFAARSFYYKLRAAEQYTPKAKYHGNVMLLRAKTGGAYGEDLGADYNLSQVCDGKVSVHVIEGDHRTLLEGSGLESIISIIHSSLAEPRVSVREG
Chain of Cytochrome P450 2C9 (P11712 whole entry): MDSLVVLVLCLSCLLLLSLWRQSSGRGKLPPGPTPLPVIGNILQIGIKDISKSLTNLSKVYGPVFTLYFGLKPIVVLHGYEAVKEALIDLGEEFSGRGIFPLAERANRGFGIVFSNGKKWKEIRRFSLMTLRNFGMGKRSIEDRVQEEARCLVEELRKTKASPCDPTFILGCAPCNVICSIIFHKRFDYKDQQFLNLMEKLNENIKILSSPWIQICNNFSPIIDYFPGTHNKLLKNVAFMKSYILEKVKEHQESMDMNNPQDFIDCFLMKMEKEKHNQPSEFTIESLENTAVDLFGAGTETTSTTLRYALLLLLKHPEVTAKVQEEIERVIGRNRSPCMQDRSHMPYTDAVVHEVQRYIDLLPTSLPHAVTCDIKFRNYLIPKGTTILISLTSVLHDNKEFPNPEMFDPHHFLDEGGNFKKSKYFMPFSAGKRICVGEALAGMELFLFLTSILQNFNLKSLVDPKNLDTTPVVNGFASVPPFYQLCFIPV
Chain of Histamine H1 receptor (Homo sapiens) (P35367 whole entry): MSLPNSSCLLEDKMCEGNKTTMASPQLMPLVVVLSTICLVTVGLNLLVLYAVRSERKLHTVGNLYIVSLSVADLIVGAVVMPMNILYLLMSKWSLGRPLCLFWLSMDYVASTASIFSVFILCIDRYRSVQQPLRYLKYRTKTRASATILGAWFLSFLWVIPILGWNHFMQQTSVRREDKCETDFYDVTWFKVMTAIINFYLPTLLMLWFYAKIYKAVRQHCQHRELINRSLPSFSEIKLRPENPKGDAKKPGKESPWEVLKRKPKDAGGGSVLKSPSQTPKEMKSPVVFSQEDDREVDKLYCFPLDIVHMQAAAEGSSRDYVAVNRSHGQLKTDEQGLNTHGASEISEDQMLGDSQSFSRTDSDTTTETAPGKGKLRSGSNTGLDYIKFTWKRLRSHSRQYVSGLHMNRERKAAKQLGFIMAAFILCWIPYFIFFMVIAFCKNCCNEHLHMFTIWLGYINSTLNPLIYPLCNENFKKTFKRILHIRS
Chain of Cytochrome P450 1A2 (P05177 whole entry): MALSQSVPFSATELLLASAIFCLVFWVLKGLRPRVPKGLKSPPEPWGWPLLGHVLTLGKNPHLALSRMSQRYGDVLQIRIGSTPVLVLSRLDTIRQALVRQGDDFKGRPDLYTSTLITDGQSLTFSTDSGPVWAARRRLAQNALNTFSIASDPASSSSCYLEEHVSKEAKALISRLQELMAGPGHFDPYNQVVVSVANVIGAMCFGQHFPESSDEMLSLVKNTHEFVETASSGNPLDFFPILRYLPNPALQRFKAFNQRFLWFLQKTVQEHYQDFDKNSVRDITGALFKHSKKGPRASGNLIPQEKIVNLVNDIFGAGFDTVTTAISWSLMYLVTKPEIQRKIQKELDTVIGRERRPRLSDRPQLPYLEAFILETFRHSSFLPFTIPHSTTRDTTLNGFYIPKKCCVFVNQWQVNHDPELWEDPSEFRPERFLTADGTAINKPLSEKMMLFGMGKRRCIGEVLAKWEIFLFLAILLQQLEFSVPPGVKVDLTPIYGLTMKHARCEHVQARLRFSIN
Chain of Cytochrome P450 2C19 (P33261 whole entry): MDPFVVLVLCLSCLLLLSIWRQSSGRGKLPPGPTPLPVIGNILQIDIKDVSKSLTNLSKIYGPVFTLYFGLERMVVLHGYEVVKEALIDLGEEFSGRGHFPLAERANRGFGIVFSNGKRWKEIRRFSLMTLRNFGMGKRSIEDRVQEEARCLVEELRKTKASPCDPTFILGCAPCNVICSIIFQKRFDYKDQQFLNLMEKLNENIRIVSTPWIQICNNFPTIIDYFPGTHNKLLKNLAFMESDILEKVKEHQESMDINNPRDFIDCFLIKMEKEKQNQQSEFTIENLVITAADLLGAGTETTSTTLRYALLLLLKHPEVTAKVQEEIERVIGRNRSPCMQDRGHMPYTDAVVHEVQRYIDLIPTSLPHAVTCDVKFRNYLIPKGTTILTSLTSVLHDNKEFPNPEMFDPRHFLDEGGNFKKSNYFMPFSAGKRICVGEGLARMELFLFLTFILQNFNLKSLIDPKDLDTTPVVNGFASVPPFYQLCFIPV
Chain of Beta-2 adrenergic receptor (Homo sapiens) (P07550 whole entry, looked up): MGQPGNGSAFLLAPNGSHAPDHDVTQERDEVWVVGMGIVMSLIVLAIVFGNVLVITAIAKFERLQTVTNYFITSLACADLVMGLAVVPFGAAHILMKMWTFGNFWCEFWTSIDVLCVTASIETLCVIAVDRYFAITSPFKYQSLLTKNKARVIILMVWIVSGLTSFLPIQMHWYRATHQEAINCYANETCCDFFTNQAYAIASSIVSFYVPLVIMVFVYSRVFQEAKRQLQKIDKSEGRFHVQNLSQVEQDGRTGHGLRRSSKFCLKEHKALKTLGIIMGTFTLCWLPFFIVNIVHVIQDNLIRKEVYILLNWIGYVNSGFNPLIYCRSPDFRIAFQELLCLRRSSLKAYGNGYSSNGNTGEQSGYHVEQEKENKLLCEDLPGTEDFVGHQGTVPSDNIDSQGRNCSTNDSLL

Structure (SMILES): C/C=C/C/C=C/CCC(=O)[C@H]1O[C@H]1C(N)=O [CERULENIN]
IC50 [1]: 5.8 µM

Structure (SMILES): CC(C)C(=O)N[C@H]1CC[C@@H](C(=O)N(C)c2ccc(-c3nc4ccccc4[nH]3)cc2)C1
IC50 [1]: 1.5 µM

Structure (SMILES): CC(C)C(=O)N[C@H]1CC[C@@H](C(=O)N(C)c2ccc(-c3ccccc3)cc2)C1
IC50 [1]: 0.42 µM

Structure (SMILES): CCC(=O)N[C@H]1CC[C@@H](C(=O)N(C)c2ccc(-c3nc4ccccc4o3)cc2)C1 [BI 99179]
inhibition [2]: 4%
Stability [3]: Stable
QH [4]: < 26%
inhibition [5]: 17%
inhibition [6]: 9%
inhibition [7]: 6%
IC50 [8]: 0.6 µM
inhibition [9]: 4%
IC50 [10]: > 10 µM
AUC(0-inf) [11]: 9.35 µM·h
inhibition [12]: -2%
inhibition [13]: 1%
IC50 [14]: > 10 µM
Stability [15]: Stable
Tmax [16]: 0.5 h
QH [17]: < 27%
inhibition [18]: 9%
inhibition [19]: 5%
half-life [20]: 3 h
inhibition at 10 µM [21]: -5%
inhibition [22]: -7%
bioavailability [23]: 46%
inhibition [24]: 0%
inhibition [25]: 13%
inhibition [26]: 9%
solubility [27]: 5 µg/mL (≈ 12.8 µM)
concentration at 2 h [28]: 1300 nM
inhibition [29]: 0%
IC50 [30]: > 10 µM
Activity [31]: Non-toxic
IC50 [1]: 0.079 µM
inhibition [32]: 10%
inhibition [33]: 10%
inhibition [34]: 2%
inhibition [35]: 8%
clearance [36]: 8.2 mL/min/kg
inhibition [37]: 19%
inhibition [38]: -6%
concentration at 2 h [39]: 50 nM
inhibition [40]: -1%
Papp [41]: 94 ×10⁻⁶ cm/s
inhibition [42]: 13%
inhibition [43]: 7%
inhibition [44]: 4%
inhibition [45]: 7%
IC50 [46]: > 10 µM
inhibition [47]: 17%
fraction unbound [48]: 0.024
Cmax [49]: 2110 nM
IC50 [50]: > 10 µM
inhibition [51]: -1%
inhibition [52]: 12%
Vd [53]: 1.6 L/kg

Structure (SMILES): CN(C)CCCCCC(=O)N[C@H]1CC[C@@H](C(=O)N(C)c2ccc(-c3nc4ccccc4n3C)cc2)C1
IC50 [1]: 2.4 µM

Structure (SMILES): CN(C)CCCCCC(=O)N[C@H]1CC[C@@H](C(=O)N(C)c2ccc(-c3nc4ccccc4[nH]3)cc2)C1
IC50 [1]: 0.7 µM

Now from value to compound:

IC50 [1]: 0.29 µM
Structure (SMILES): CCC(=O)N[C@H]1CC[C@@H](C(=O)N(C)c2ccc(-c3cn4ccccc4n3)cc2)C1

IC50 [1]: 0.3 µM
Structure (SMILES): CCC(=O)N[C@H]1CC[C@@H](C(=O)N(C)c2ccc(-c3ccccc3)cc2)C1

IC50 [1]: 1.3 µM
Structure (SMILES): CC(=O)N[C@H]1CC[C@@H](C(=O)N(C)c2ccc(-c3nc4ccccc4[nH]3)cc2)C1

IC50 [1]: 1.4 µM
Structure (SMILES): CCNC(=O)N[C@H]1CC[C@@H](C(=O)N(C)c2ccc(-c3nc4ccccc4n3C)cc2)C1

IC50 [1]: 0.31 µM
Structure (SMILES): CCC(=O)N[C@H]1CC[C@@H](C(=O)N(C)c2ccc(-c3nc4ccccc4n3C)cc2)C1

IC50 [1]: > 3 µM
Structure (SMILES): CCC(=O)N[C@@H]1CC[C@H](C(=O)N(C)c2ccc(-c3nc4ccccc4o3)cc2)C1 [BI 99990]

IC50 [1]: 0.42 µM
Structure (SMILES): CCCC(=O)N[C@H]1CC[C@@H](C(=O)N(C)c2ccc(-c3nc4ccccc4o3)cc2)C1
